Compound activity (PubChem BioAssay)
CHO parental Ca = counter-screen: ATP calcium response change in parental CHO cells | parental CHO-K1, ATP-induced calcium, Fluo-8 fluorescence | inhibition, % at 5.6 µM | actives 0.63% (n = 330,000);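 active = inhibition above that plate's mean sample inhibition plus 3 SD, cut at about 26% in these data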;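 note: 0% = ATP-challenged DMSO wells and 100% = DMSO wells without ATP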
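Test system: untransfected parental CHO cell line. Compound: one dose, 5.6 µM nominal. Detection: intracellular calcium via Fluo-8 no-wash fluorescent dye. Measure: % inhibition. Benchmarks: ATP-challenged DMSO wells low, unchallenged DMSO wells high.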
OX1R antag-1 = blocks the human orexin 1 receptor. O43613. CHO/OX1R cells, Fluo-8 calcium fluorescence, orexin A. inhibition, % at 5 µM. actives 0.43% (n = 330,000);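 active = inhibition above its plate's threshold, mean inhibition of all tested compounds on the plate plus 3 SD, cut at about 37% in these data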;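 note: 0% = orexin A challenge wells and 100% = SB-334867-A antagonist wells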
GalR3 antagonist = human GalR3 antagonism; HEK293 GalR3-CNG cAMP membrane potential fluorescence; galR3 body fused to GalR1 C-terminus; inhibition, % at 3 µM; actives 0.44% (n = 360,000); AID 651719;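 active = inhibition above the screen-wide average plus 3 SD, cut at about 13% in these data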;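 note: forskolin and galanin both at EC90 stimulate the cells; cAMP rise reported by CNG channel membrane potential dye signal; 0% = forskolin plus galanin with DMSO and 100% = forskolin alone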
Target sequence (O60755 1-299 limits assumed): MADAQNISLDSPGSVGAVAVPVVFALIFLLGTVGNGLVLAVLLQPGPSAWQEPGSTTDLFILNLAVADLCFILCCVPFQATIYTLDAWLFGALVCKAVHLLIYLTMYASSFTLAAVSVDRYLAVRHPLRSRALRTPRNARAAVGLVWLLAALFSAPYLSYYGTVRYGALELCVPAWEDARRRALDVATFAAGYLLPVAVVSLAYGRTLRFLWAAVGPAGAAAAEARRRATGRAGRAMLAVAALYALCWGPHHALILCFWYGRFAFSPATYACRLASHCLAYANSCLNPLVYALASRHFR
OX1R antag-2 = OX1R (human) antagonism | OX1R-expressing cells, FRET antagonist read-out | inhibition, % at 6.6 µM | actives 1.8% (n = 330,000) | AID 485270; in the data active = inhibition mostly above about 38%, no sharp cut-off; inactive = mostly below about 40%;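 note: 0% = agonist challenge alone and 100% = reference antagonist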
GPR7 antagonist = blocks human GPR7 receptor signaling; P48145; GPR7-expressing cells, fluorescence antagonist assay; inhibition, % at 4.4 µM; actives 1.1% (n = 290,000); AID 1861; in the data active = inhibition above about 16%, passing the limit was not always enough;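 note: cells stimulated with the agonist NPW; 0% = agonist with vehicle and 100% = vehicle without agonist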
Target sequence (P48145 whole entry, looked up): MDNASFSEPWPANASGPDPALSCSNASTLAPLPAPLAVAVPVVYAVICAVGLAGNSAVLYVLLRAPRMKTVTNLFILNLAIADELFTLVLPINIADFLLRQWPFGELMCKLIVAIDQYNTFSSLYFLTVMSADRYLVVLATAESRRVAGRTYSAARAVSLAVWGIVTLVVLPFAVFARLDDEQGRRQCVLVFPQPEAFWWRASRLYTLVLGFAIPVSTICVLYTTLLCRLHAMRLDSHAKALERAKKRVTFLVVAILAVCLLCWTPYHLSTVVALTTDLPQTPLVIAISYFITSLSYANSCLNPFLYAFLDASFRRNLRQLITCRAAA
Active calls of the source: *; . = no result shown. Compounds with a hit are over-represented: about 3.1% of the library has one in this group of screens.

SMILES	CHO parental Ca	OX1R antag-1	GalR3 antagonist	OX1R antag-2	GPR7 antagonist
O=C(Nc1cccc([N+](=O)[O-])c1)ONC1=NCCCCC1	0	-4	-3	17	-14
Cc1ccc(NC(=O)C2(NC(=O)c3ccccn3)CCCCC2)cc1Br	-24	-4	-1	68*	-2
Cc1ccc(N)cc1O	-5	-11	1	38*	.
CCCCC[C@@H](C)N1C[C@H](COCc2ccccc2)Oc2cc(N3CCC[C@H]3COC)ccc2S1(=O)=O	.	.	3	.	.
CCOC(=O)CS(=O)(=O)c1nc(-c2ccccc2)cc(C(F)(F)F)n1	8	7	7	49	39*
Cc1nc2ccccc2c2oc(C(=O)NCC3COc4ccccc4O3)cc12 (stereo not given)	41*	10	2	85*	-5
O=C(N/N=C/c1ccc2ncccc2c1)c1cc(-c2cccs2)nc2ccccc12	-18	19	1	62*	3
Cc1ccccc1C(=O)N1CCC(C(=O)N(C)CC(=O)Nc2cccc(F)c2)CC1	-5	1	2	13	-4
O=C(NCc1ccccc1)NC(=O)c1ccc(Cl)cc1	-18	-15	-4	13	-10
CC(C)(C)NS(=O)(=O)c1ccc(CCC(=O)Nc2cc(Cl)ccc2Oc2ccccc2)cc1	43*	65*	-1	81*	8
C/C(CCC(=O)O)=N/Nc1ccc([N+](=O)[O-])cc1[N+](=O)[O-]	-4	-2	-6	63*	-7
Cc1cc2oc(C(=O)N(Cc3ccccc3)c3ccccn3)cc(=O)c2cc1Cl	-13	-14	-4	17	-12
O=C(Nc1ccc(N2CCOCC2)cc1N1CCOCC1)c1ccccc1	-21	-6	-6	8	.
Cc1cc(OC(F)F)ccc1NC(=O)Nc1ccc([N+](=O)[O-])cc1	57*	32	-2	24	41*
Cc1c(CN2CCC(CO)(CCOc3ccccc3)CC2)[nH]c2c(Cl)cccc12	24	-7	-1	2	23
Cc1ccc2nc3ccc(N4CCCCCCC4)nn3c(=O)c2c1	-10	-26	-5	56	4
C=CCOc1ccc(C2C(C(=O)c3ccc(C)o3)=C(O)C(=O)N2Cc2cccnc2)cc1 (stereo not given)	-13	-13	-7	4	-5
Cc1cccc(-c2noc(CN(C(=O)C(c3ccccc3)c3ccccc3)C(C)C)n2)c1	69*	-9	-2	43*	-6
Cc1cccc(OCC(=O)OCC(=O)Nc2sccc2C(N)=O)c1	33*	44*	-4	3	.
CC(C)CN(C(=O)COC(=O)C12CC3CC(CC(C3)C1)C2)c1c(N)n(Cc2ccccc2)c(=O)[nH]c1=O	-24	-21	-6	12	.
O=C(COc1ccc(Br)cc1)Nc1ccc2c(c1)C(=O)NC2=O	13	17	-5	18	8
COc1ccc(C)cc1NC(=O)CNc1ccccc1CN(C)C1CCCCC1	-20	-31	-8	20	16
Cc1ccc(-c2csc(NC(=O)c3c(C)noc3C)n2)cc1C	2	24	-9	32*	.
O=C(C1CCCN1S(=O)(=O)c1cccc2nsnc12)N1CCCCC1 (stereo not given)	-7	-17	-3	61	-9
CNc1ccccc1C(C)(C)c1cc(-c2cccc(OC)c2)no1	41*	13	-10	14	-6
SMILES	CHO parental Ca	OX1R antag-1	GalR3 antagonist	OX1R antag-2	GPR7 antagonist
Cc1ccc(SCc2c(C(=O)N/N=C/c3ccoc3)nnn2-c2nonc2N)cc1	-19	20	5	45*	-19
Cc1ccc(NC(=O)CSc2nc(N)cc(N)n2)cc1S(=O)(=O)N1CCOCC1	-3	-19	-4	14	20*
O=c1c2cc(F)ccc2sn1-c1ccc(F)cc1	30	14	.	32*	.
CCOC(=O)CCc1c(C)c2ccc(OCC(=O)N3CCOCC3)c(C)c2oc1=O	-7	-20	2	22	-12
CCN(CC)c1ccc(/C=N/NC(=O)c2ccco2)cc1	-8	4	2	40	12
N=c1c(C(=O)NC2CCCC2)cc2c(=O)n3ccccc3nc2n1CC1CCCO1 (stereo not given)	-15	0	-3	50*	7
CCNc1c2c3c(cccc3n(C)c1=O)C(=O)c1ccccc1-2	69*	89*	.	30	9
O=C(N/C(=C\c1ccccc1)C(=O)N1CCOCC1)c1ccccc1Br	-10	0	2	15	0
O=C1C2C3C=CC(C3)C2C(=O)N1c1ccc(N2CCN(c3ccccn3)CC2)c([N+](=O)[O-])c1 (stereo not given)	63*	29	-2	45	-2
COc1ccc2nc3ccccc3nc2c1NC(=O)c1ccccc1Cl	-27	-43	-3	51*	-14
COc1cccc(OC)c1NC(=O)CN1CCN(C)CC1	0	-10	-8	4	-10
c1ccc(-c2ccc3c(n2)CCCN3Cc2ccccn2)cc1	.	.	-6	.	.
COc1cc(/C=N/NC(=O)CC#N)ccc1Oc1nc(Cl)ncc1F	-2	-7	-10	-2	-11
COc1ccc(NC(=O)c2cc(-c3cc(Cl)ccc3O)n[nH]2)c(OC)c1	-24	20	-10	42*	2
COc1ccc(N=Nc2c(C)[nH][nH]c2=O)cc1	-7	-12	-4	57*	-6
C/C(COc1ccccc1)=N\NC(=O)c1nnn(-c2nonc2N)c1CSc1ccccc1	-2	-3	1	60*	-1
Cc1cc(C)c2cc(C#N)c(N3CCCN(C(=O)c4cnccn4)CC3)nc2c1	-11	-13	-3	51*	-5
CCOC(=O)c1sc(NC(=O)Nc2ccccc2)cc1C	22	28	-3	61*	13
Cc1ccc(OCCSc2nc3ccccc3n2CCC(=O)O)cc1	-10	12	-8	49*	-5
CCOc1ccc(S(=O)(=O)N(CC)CC(=O)NC2CCS(=O)(=O)C2)cc1 (stereo not given)	-6	-1	-6	9	.
Cc1nc2ccc(C(=O)Nc3ccc(N(C)C)cc3)cc2s1	-15	4	3	61*	.
Cc1ccc(Nc2cc(C)nn2-c2nc(C)cc(C)n2)cc1	-22	-41	-8	26	-8
O=C(COC(=O)c1cnccn1)c1ccc([N+](=O)[O-])cc1	-6	-1	-4	44*	-6
Cc1ccc(OCC(=O)Nc2ccc(N3CCN(C(=O)c4ccco4)CC3)cc2)cc1C	5	-9	-3	11	2
N=c1oc2cc(O)ccc2cc1C(=O)Nc1ccc(F)cc1	-3	-13	-9	3	3
Cc1c(C#N)c(O)[nH]c(=O)c1N=Nc1ccc(S(N)(=O)=O)cc1	2	-8	-9	41*	4
Cc1ccc(-c2noc(CC(=O)c3ccc([N+](=O)[O-])cc3)n2)cc1	.	.	-7	.	.
CN(C)C1(CN=Cc2cc(Cl)cc([N+](=O)[O-])c2O)CCCCC1	-8	-12	-10	43*	-9
Cc1c(C#N)c(O)[nH]c(=O)c1N=Nc1ccc(Cl)c(C(=O)O)c1	-3	-8	-4	25	-12
